Source: ChEMBL document CHEMBL1153337, “Small molecule antagonists of the gonadotropin-releasing hormone (GnRH) receptor: structure-activity relationships of small heterocyclic groups appended to the 2-phenyl-4-piperazinyl-benzimidazole template” (Bioorg Med Chem Lett, 2009)

Key:
[1] = target: T1, Gonadotropin-releasing hormone receptor (Homo sapiens, UniProt P30968); assay: Displacement of [125I]-(D-Trp6)-GnRH from human GnRH receptor
T1 sequence (P30968 whole entry): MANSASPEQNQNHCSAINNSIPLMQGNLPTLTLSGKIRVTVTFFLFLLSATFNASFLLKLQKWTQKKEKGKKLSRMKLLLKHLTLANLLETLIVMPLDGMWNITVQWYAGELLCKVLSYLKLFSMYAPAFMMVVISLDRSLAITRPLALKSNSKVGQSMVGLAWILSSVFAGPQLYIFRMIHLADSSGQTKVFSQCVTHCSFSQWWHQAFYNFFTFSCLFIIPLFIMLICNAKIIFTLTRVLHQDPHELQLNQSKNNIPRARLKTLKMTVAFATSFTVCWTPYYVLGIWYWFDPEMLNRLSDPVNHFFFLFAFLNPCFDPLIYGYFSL
Procedure, shortened: (§1)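 Competition binding at overexpressed human or rat GnRH receptors against 125I-(D-Trp6)-GnRH; IC50 averaged from two independent experiments run in triplicate.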

[2] = target: T2, Gonadotropin-releasing hormone receptor (Rattus norvegicus, UniProt P30969); assay: Displacement of [125I]-(D-Trp6)-GnRH from rat GnRH receptor; procedure, shortened: as §1
T2 sequence (P30969 whole entry): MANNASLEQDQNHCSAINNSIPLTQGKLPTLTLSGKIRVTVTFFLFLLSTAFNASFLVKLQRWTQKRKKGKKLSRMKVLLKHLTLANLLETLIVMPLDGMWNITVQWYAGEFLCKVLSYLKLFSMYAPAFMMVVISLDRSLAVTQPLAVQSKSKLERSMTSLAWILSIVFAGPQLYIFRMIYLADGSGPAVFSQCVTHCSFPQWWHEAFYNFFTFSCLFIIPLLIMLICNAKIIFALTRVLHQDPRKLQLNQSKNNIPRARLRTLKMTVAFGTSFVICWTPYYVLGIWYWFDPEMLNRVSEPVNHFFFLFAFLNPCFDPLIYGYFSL

[3] = Solubility at pH 7.4; assay type: physicochemical; conditions: buffer
[4] = Metabolic stability in rat liver microsomes assessed as half life; assay type: ADME, Microsome
CYP3A4 = CYP3A4 (Homo sapiens, UniProt P08684); assay: Inhibition of CYP3A4 at 3 uM; assay type: ADME
CYP2D6 = CYP2D6 (Homo sapiens, UniProt P10635); assay: Inhibition of CYP2D6 at 3 uM; assay type: ADME
CYP2C9 = CYP2C9 (Homo sapiens, UniProt P11712); assay: Inhibition of CYP2C9 at 3 uM; assay type: ADME
[5] = Clearance in orchidectomized Sprague-Dawley rat at 1 mg/kg, iv after 1 day; assay type: ADME, organism-based; design: dose 1 mg/kg, route intravenous; conditions: male, in vivo
Procedure, shortened: (§2)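 Orchidectomized SD rats, single iv dose of 1 mg/kg in 20% DMSO/PEG 200; one-day PK study.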

[6] = Volume of distribution at steady state in orchidectomized Sprague-Dawley rat at 1 mg/kg, iv after 1 day; assay type: ADME, organism-based; design: dose 1 mg/kg, route intravenous; conditions: male, in vivo, read-out: Vdss; procedure, shortened: as §2
[7] = Half life in orchidectomized Sprague-Dawley rat at 1 mg/kg, iv after 1 day; assay type: ADME, organism-based; design: dose 1 mg/kg, route intravenous; conditions: male, in vivo; procedure, shortened: as §2
[8] = AUC (0 to alpha) in orchidectomized Sprague-Dawley rat at 30 mg/kg, po after 1 day; assay type: ADME, organism-based; design: dose 30 mg/kg, route oral; conditions: male, plasma
Procedure, shortened: (§3)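 Orchidectomized SD rats, single oral dose of 30 mg/kg in PEG 400; iv arm 1 mg/kg in 20% DMSO/PEG 200 for bioavailability; one-day PK study.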

[9] = Half life in orchidectomized Sprague-Dawley rat at 30 mg/kg, po after 1 day; assay type: ADME, organism-based; design: dose 30 mg/kg, route oral; conditions: male, in vivo; procedure, shortened: as §3
[10] = Oral bioavailability in orchidectomized Sprague-Dawley rat at 30 mg/kg after 1 day; assay type: ADME, organism-based; conditions: male, in vivo; procedure, shortened: as §3
Rattus norvegicus [11] = assay: Change in serum leutinizing hormone level in orchidectomized rat at 30 mg/kg, po after 0.5 hrs relative to control; assay type: functional
Procedure, shortened: (§4)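 Orchidectomized rats (stable elevated LH after testosterone feedback removal), oral gavage 30 mg/kg in PEG 400 vs vehicle cohort, n = 6 per group; serum LH sampled over 24 h, relative LH with t = 0 set to 100; change = treated minus vehicle average.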

Rattus norvegicus [12] = assay: Change in serum leutinizing hormone level in orchidectomized rat at 30 mg/kg, po after 1 hr relative to control; assay type: functional; procedure, shortened: as §4
Rattus norvegicus [13] = assay: Change in serum leutinizing hormone level in orchidectomized rat at 30 mg/kg, po after 2 hrs relative to control; assay type: functional; procedure, shortened: as §4
Rattus norvegicus [14] = assay: Change in serum leutinizing hormone level in orchidectomized rat at 30 mg/kg, po after 4 hrs relative to control; assay type: functional; procedure, shortened: as §4
Rattus norvegicus [15] = assay: Change in serum leutinizing hormone level in orchidectomized rat at 30 mg/kg, po after 6 hrs relative to control; assay type: functional; procedure, shortened: as §4
Rattus norvegicus [16] = assay: Change in serum leutinizing hormone level in orchidectomized rat at 30 mg/kg, po after 24 hrs relative to control; assay type: functional; procedure, shortened: as §4
[17] = target: T1, Gonadotropin-releasing hormone receptor; assay: Antagonist activity at human recombinant GnRH receptor expressed in HEK293 cells assessed as reduction in (D-Trp6)-GnRH-stimulated IP production by whole cell assay; assay type: functional, cell-based
Procedure, shortened: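 Whole-cell assay, cells stimulated with (D-Trp6)-GnRH; compound-driven reduction of inositol phosphate read as IC50.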

[18] = Reduction in leutinizing hormone release in (D-Trp6)-GnRH-stimulated rat primary pituitary cells by RIA; assay type: functional, cell-based; conditions: Pituitary gland cell
Procedure, shortened: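 Primary rat pituitary cells stimulated with (D-Trp6)-GnRH; compound-driven reduction of LH release read as IC50.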

Chain of CYP3A4 (P08684 whole entry): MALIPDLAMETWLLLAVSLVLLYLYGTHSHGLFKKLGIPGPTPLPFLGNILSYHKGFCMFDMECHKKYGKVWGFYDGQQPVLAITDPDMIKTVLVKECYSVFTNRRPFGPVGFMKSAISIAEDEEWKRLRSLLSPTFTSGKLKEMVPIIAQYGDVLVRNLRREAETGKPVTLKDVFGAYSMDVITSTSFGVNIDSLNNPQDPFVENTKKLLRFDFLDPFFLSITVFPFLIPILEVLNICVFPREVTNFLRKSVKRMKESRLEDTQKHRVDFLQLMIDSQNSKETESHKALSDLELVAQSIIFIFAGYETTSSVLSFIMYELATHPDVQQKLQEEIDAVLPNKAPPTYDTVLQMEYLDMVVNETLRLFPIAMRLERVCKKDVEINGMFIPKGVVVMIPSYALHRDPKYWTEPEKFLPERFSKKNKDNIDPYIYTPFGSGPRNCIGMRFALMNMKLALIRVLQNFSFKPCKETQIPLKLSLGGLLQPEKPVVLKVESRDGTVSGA
Chain of CYP2D6 (P10635 whole entry): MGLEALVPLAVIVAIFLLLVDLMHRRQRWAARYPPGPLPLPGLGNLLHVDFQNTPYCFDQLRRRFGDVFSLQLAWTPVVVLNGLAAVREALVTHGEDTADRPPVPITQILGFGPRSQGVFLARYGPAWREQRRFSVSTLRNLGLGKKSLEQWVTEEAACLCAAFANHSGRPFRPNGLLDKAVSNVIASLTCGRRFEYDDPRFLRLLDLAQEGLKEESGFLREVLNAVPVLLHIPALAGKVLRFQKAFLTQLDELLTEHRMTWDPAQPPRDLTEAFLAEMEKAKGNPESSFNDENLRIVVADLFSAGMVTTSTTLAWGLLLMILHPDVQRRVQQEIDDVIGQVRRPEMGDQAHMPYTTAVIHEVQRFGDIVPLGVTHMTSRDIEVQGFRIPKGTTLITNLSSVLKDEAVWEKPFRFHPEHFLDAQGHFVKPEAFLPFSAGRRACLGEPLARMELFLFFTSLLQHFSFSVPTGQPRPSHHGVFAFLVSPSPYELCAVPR
Chain of CYP2C9 (P11712 whole entry): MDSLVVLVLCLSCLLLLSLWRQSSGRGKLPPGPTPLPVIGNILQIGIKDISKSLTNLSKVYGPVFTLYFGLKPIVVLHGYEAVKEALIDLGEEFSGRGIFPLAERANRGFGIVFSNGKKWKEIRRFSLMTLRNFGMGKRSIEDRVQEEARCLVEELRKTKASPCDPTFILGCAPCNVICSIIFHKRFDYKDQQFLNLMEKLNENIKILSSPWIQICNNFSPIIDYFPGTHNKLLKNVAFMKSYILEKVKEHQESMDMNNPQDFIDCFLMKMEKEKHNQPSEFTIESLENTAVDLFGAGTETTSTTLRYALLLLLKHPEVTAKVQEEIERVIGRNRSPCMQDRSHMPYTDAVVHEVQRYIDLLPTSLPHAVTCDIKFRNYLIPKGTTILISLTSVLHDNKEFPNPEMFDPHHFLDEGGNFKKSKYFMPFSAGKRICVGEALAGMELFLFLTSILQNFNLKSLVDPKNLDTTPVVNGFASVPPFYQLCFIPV

IC50 [1]: 7 nM | IC50 [2]: 24 nM | solubility [3]: > 100 µg/mL | half-life [4]: 21 min | inhibition at 3 µM (CYP3A4): 73% | inhibition at 3 µM (CYP2D6): 14% | inhibition at 3 µM (CYP2C9): 27% | clearance [5]: 134 mL/min/kg | Vd [6]: 2.7 L/kg | half-life [7]: 18 min | AUC at 24 h [8]: 3440 ng·h/mL | half-life [9]: 222 min | bioavailability [10]: 93% | IC50 [17]: 14 nM | IC50 [18]: 200 nM
SMILES: CCn1cnc(CN2CCN(c3cccc4[nH]c(-c5ccc(C(C)(C)C)cc5)nc34)CC2)c1C
Activity (Rattus norvegicus [11]): -0.2 | Activity (Rattus norvegicus [12]): -18 | Activity (Rattus norvegicus [13]): -52.8 | Activity (Rattus norvegicus [14]): 14.5 | Activity (Rattus norvegicus [15]): -32.3 | Activity (Rattus norvegicus [16]): -3.5
